# Calls of active or inactive are those of the source. The rule behind the calls is not given here.
# Tests used:
# Type in all cases: cell-based
# F11 [1] = test: Blockade of delayed rectifier potassium channel in mouse rat hybrid F11 cells at 90 uM by whole-cell patch clamp technique
# In short: (§1)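 F11 cells (mouse neuroblastoma N18TG-2 × rat DRG) grown in DMEM with 4.5 g/L glucose and 10% FCS at 37 °C, 5% CO2, and plated about 24 h before recording. Whole-cell clamp with compensated capacitance and series resistance. Pipette: K-aspartate 130 mM, EGTA 10 mM, MgATP 1 mM, pCa 7. Cells perfused with low-K physiologic solution; step to 60 mV from −60 mV holding; TEA-isolated current. Drug applied by perfusion, DMSO 1:2000 final.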
# F11 [2] = test: Blockade of sodium channel in mouse rat hybrid F11 cells by whole-cell patch clamp technique
# In short: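 F11 cells (mouse neuroblastoma N18TG-2 × rat DRG hybrid) grown in DMEM with 4.5 g/L glucose and 10% FCS at 37 °C, 5% CO2. Cells were plated and incubated about 24 h before whole-cell recording. Pipette solution was K-aspartate based at pCa 7 with 1 mM MgATP. Compounds came from 300 mM DMSO stocks, with DMSO at 1:2000 final, and were delivered by local perfusion. Capacitance and series resistance were compensated 85–95%.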
# F11 [3] = test: Blockade of inward rectifier potassium channel in mouse rat hybrid F11 cells at 36 uM by whole-cell patch clamp technique
# F11 [4] = test: Blockade of delayed rectifier potassium channel in mouse rat hybrid F11 cells at 36 uM by whole-cell patch clamp technique; in short: as §1
# F11 [5] = test: Blockade of inward rectifier potassium channel in mouse rat hybrid F11 cells at 45 uM by whole-cell patch clamp technique
# F11 [6] = test: Blockade of delayed rectifier potassium channel in mouse rat hybrid F11 cells at 45 uM by whole-cell patch clamp technique; in short: as §1
SMILES,Activity (F11 [1]) [%],further results
Oc1ccc(CCc2cc(O)cc(O)c2)cc1,52,
COc1ccc(CCc2cc(O)cc(O)c2)cc1,89.4,Activity (F11 [2]): Active
CC(C)=CCOc1cc(O)cc(CCc2ccc(O)cc2)c1,,Activity (F11 [3]): 53.7%; Activity (F11 [4]): 55.5%
COc1ccc(CCc2cc(OC)cc(OC)c2)cc1,38.6,
Oc1ccc(/C=C/c2cc(O)cc(O)c2)cc1,42.9,
Oc1ccc(CCc2cc(O)cc(OCc3ccccc3)c2)cc1,89,
c1ccc(COc2ccc(CCc3cc(OCc4ccccc4)cc(OCc4ccccc4)c3)cc2)cc1,57,
COc1cc(O)cc(CCc2ccc(O)cc2)c1,69,
Oc1cc(CCc2ccc(OCc3ccccc3)cc2)cc(OCc2ccccc2)c1,50,
COc1ccc(/C=C\c2cc(O)cc(O)c2)cc1,70.4,Activity (F11 [2]): Active
Oc1cc(O)cc(CCc2ccc(OCc3ccccc3)cc2)c1,89,
CC(C)=CCc1c(O)cc(CCc2ccc(O)cc2)cc1O,,Activity (F11 [5]): 50.1%; Activity (F11 [6]): 74%

# Reference: ChEMBL document CHEMBL1146504, “Resveratrol derivatives and their role as potassium channels modulators” (J Nat Prod, 2004)
